Source: ChEMBL document CHEMBL4715736, “Identification of anticancer agents based on the thieno[2,3-b]pyridine and 1H-pyrazole molecular scaffolds” (2016)

tested on: NCI-H322M; assay: Growth inhibition of human NCI-H322M cells assessed as cell growth at 0.01 uM incubated for 48 hrs by sulforhodamine B assay relative to control; format: functional; conditions: read-out: Activity

SMILES	growth at 0.01 µM [%]
CN1CCc2nc3sc(C(N)=O)c(N)c3c(-c3cccs3)c2C1	96

tested on: NCI-H460; assay: Growth inhibition of human NCI-H460 cells assessed as cell growth at 0.01 uM incubated for 48 hrs by sulforhodamine B assay relative to control; format: functional; conditions: read-out: Activity

SMILES	growth at 0.01 µM [%]
CN1CCc2nc3sc(C(N)=O)c(N)c3c(-c3cccs3)c2C1	109

tested on: SW-620; assay: Growth inhibition of human SW-620 cells assessed as cell growth at 0.01 uM incubated for 48 hrs by sulforhodamine B assay relative to control; format: functional; conditions: read-out: Activity

SMILES	growth at 0.01 µM [%]
CN1CCc2nc3sc(C(N)=O)c(N)c3c(-c3cccs3)c2C1	105

tested on: SNB-19; assay: Growth inhibition of human SNB-19 cells assessed as cell growth at 0.01 uM incubated for 48 hrs by sulforhodamine B assay relative to control; format: functional; conditions: read-out: Activity

SMILES	growth at 0.01 µM [%]
CN1CCc2nc3sc(C(N)=O)c(N)c3c(-c3cccs3)c2C1	103

tested on: LOX IMVI; assay: Growth inhibition of human LOX IMVI cells assessed as cell growth at 0.01 uM incubated for 48 hrs by sulforhodamine B assay relative to control; format: functional; conditions: read-out: Activity

SMILES	growth at 0.01 µM [%]
CN1CCc2nc3sc(C(N)=O)c(N)c3c(-c3cccs3)c2C1	97

tested on: SK-MEL-2; assay: Growth inhibition of human SK-MEL-2 cells assessed as cell growth at 0.01 uM incubated for 48 hrs by sulforhodamine B assay relative to control; format: functional; conditions: read-out: Activity

SMILES	growth at 0.01 µM [%]
CN1CCc2nc3sc(C(N)=O)c(N)c3c(-c3cccs3)c2C1	107

tested on: SK-OV-3; assay: Growth inhibition of human SK-OV-3 cells assessed as cell growth at 0.01 uM incubated for 48 hrs by sulforhodamine B assay relative to control; format: functional; conditions: read-out: Activity

SMILES	growth at 0.01 µM [%]
CN1CCc2nc3sc(C(N)=O)c(N)c3c(-c3cccs3)c2C1	93

tested on: 786-0; assay: Growth inhibition of human 786-0 cells assessed as cell growth at 0.01 uM incubated for 48 hrs by sulforhodamine B assay relative to control; format: functional; conditions: read-out: Activity
Outline: (§1)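 NCI Developmental Therapeutics Program NCI60 panel. Compounds that were active in the 10 µM one-dose screen went on to dose–response testing. Growth at each concentration is expressed relative to untreated control (100%). GI50 (concentration giving 50% of maximal inhibition of proliferation) and TGI (concentration giving total growth inhibition) were derived from the curves.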

SMILES	growth at 0.01 µM [%]
CN1CCc2nc3sc(C(N)=O)c(N)c3c(-c3cccs3)c2C1	95

tested on: CAKI-1; assay: Growth inhibition of human CAKI-1 cells assessed as cell growth at 0.01 uM incubated for 48 hrs by sulforhodamine B assay relative to control; format: functional; conditions: read-out: Activity; outline: as §1

SMILES	growth at 0.01 µM [%]
CN1CCc2nc3sc(C(N)=O)c(N)c3c(-c3cccs3)c2C1	95

tested on: NCI-H522; assay: Growth inhibition of human NCI-H522 cells assessed as cell growth at 0.1 uM incubated for 48 hrs by sulforhodamine B assay relative to control; format: functional; conditions: read-out: Activity

SMILES	growth at 0.1 µM [%]
CN1CCc2nc3sc(C(N)=O)c(N)c3c(-c3cccs3)c2C1	100

tested on: SF-268; assay: Growth inhibition of human SF-268 cells assessed as cell growth at 0.1 uM incubated for 48 hrs by sulforhodamine B assay relative to control; format: functional; conditions: read-out: Activity

SMILES	growth at 0.1 µM [%]
CN1CCc2nc3sc(C(N)=O)c(N)c3c(-c3cccs3)c2C1	110

tested on: SF-539; assay: Growth inhibition of human SF-539 cells assessed as cell growth at 0.1 uM incubated for 48 hrs by sulforhodamine B assay relative to control; format: functional; conditions: read-out: Activity

SMILES	growth at 0.1 µM [%]
CN1CCc2nc3sc(C(N)=O)c(N)c3c(-c3cccs3)c2C1	104

tested on: Malme-3M; assay: Growth inhibition of human Malme-3M cells assessed as cell growth at 0.1 uM incubated for 48 hrs by sulforhodamine B assay relative to control; format: functional; conditions: read-out: Activity

SMILES	growth at 0.1 µM [%]
CN1CCc2nc3sc(C(N)=O)c(N)c3c(-c3cccs3)c2C1	111

tested on: M14; assay: Growth inhibition of human M14 cells assessed as cell growth at 0.1 uM incubated for 48 hrs by sulforhodamine B assay relative to control; format: functional; conditions: read-out: Activity

SMILES	growth at 0.1 µM [%]
CN1CCc2nc3sc(C(N)=O)c(N)c3c(-c3cccs3)c2C1	111

tested on: UACC-62; assay: Growth inhibition of human UACC-62 cells assessed as cell growth at 0.1 uM incubated for 48 hrs by sulforhodamine B assay relative to control; format: functional; conditions: read-out: Activity

SMILES	growth at 0.1 µM [%]
CN1CCc2nc3sc(C(N)=O)c(N)c3c(-c3cccs3)c2C1	105

tested on: NCI/ADR-RES; assay: Growth inhibition of human NCI/ADR-RES cells assessed as cell growth at 0.1 uM incubated for 48 hrs by sulforhodamine B assay relative to control; format: functional; conditions: read-out: Activity

SMILES	growth at 0.1 µM [%]
CN1CCc2nc3sc(C(N)=O)c(N)c3c(-c3cccs3)c2C1	96

tested on: 786-0; assay: Growth inhibition of human 786-0 cells assessed as cell growth at 0.1 uM incubated for 48 hrs by sulforhodamine B assay relative to control; format: functional; conditions: read-out: Activity; outline: as §1

SMILES	growth at 0.1 µM [%]
CN1CCc2nc3sc(C(N)=O)c(N)c3c(-c3cccs3)c2C1	99

tested on: CAKI-1; assay: Growth inhibition of human CAKI-1 cells assessed as cell growth at 0.1 uM incubated for 48 hrs by sulforhodamine B assay relative to control; format: functional; conditions: read-out: Activity; outline: as §1

SMILES	growth at 0.1 µM [%]
CN1CCc2nc3sc(C(N)=O)c(N)c3c(-c3cccs3)c2C1	82

tested on: DU-145; assay: Growth inhibition of human DU-145 cells assessed as cell growth at 0.1 uM incubated for 48 hrs by sulforhodamine B assay relative to control; format: functional; conditions: read-out: Activity; outline: as §1

SMILES	growth at 0.1 µM [%]
CN1CCc2nc3sc(C(N)=O)c(N)c3c(-c3cccs3)c2C1	115

tested on: K562; assay: Growth inhibition of human K562 cells assessed as cell growth at 1 uM incubated for 48 hrs by sulforhodamine B assay relative to control; format: functional; conditions: read-out: Activity

SMILES	growth at 1 µM [%]
CN1CCc2nc3sc(C(N)=O)c(N)c3c(-c3cccs3)c2C1	96

tested on: NCI-H226; assay: Growth inhibition of human NCI-H226 cells assessed as cell growth at 1 uM incubated for 48 hrs by sulforhodamine B assay relative to control; format: functional; conditions: read-out: Activity

SMILES	growth at 1 µM [%]
CN1CCc2nc3sc(C(N)=O)c(N)c3c(-c3cccs3)c2C1	88

tested on: U-251; assay: Growth inhibition of human U-251 cells assessed as cell growth at 1 uM incubated for 48 hrs by sulforhodamine B assay relative to control; format: functional; conditions: read-out: Activity

SMILES	growth at 1 µM [%]
CN1CCc2nc3sc(C(N)=O)c(N)c3c(-c3cccs3)c2C1	90

tested on: OVCAR-3; assay: Growth inhibition of human OVCAR-3 cells assessed as cell growth at 1 uM incubated for 48 hrs by sulforhodamine B assay relative to control; format: functional; conditions: read-out: Activity

SMILES	growth at 1 µM [%]
CN1CCc2nc3sc(C(N)=O)c(N)c3c(-c3cccs3)c2C1	87

tested on: UO-31; assay: Growth inhibition of human UO-31 cells assessed as cell growth at 1 uM incubated for 48 hrs by sulforhodamine B assay relative to control; format: functional; conditions: read-out: Activity

SMILES	growth at 1 µM [%]
CN1CCc2nc3sc(C(N)=O)c(N)c3c(-c3cccs3)c2C1	95

tested on: Malme-3M; assay: Growth inhibition of human Malme-3M cells assessed as cell growth at 100 uM incubated for 48 hrs by sulforhodamine B assay relative to control; format: functional; conditions: read-out: Activity

SMILES	growth at 100 µM [%]
CN1CCc2nc3sc(C(N)=O)c(N)c3c(-c3cccs3)c2C1	-11

tested on: SN12C; assay: Growth inhibition of human SN12C cells assessed as cell growth at 100 uM incubated for 48 hrs by sulforhodamine B assay relative to control; format: functional; conditions: read-out: Activity

SMILES	growth at 100 µM [%]
CN1CCc2nc3sc(C(N)=O)c(N)c3c(-c3cccs3)c2C1	6

tested on: TK-10; assay: Growth inhibition of human TK-10 cells assessed as cell growth at 100 uM incubated for 48 hrs by sulforhodamine B assay relative to control; format: functional; conditions: read-out: Activity

SMILES	growth at 100 µM [%]
CN1CCc2nc3sc(C(N)=O)c(N)c3c(-c3cccs3)c2C1	-6

tested on: HOP-92; assay: Growth inhibition of human HOP-92 cells incubated for 48 hrs by sulforhodamine B assay; format: functional; conditions: not given
Outline: (§2)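 NCI60 panel at the NCI Developmental Therapeutics Program. Only compounds active in the 10 µM screen went to dose-response testing. GI50, the concentration giving 50% of maximal inhibition of proliferation, and TGI, the concentration giving total growth inhibition, were derived from the dose-response curves.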

SMILES	GI50 [µM]	LC50 (concentration killing 50% of the starting cells) [µM]	TGI [µM]
CN1CCc2nc3sc(C(N)=O)c(N)c3c(-c3cccs3)c2C1	3.16	> 100	9.16

tested on: NCI-H460; assay: Growth inhibition of human NCI-H460 cells incubated for 48 hrs by sulforhodamine B assay; format: functional; conditions: not given; outline: as §2

SMILES	GI50 [µM]	LC50 [µM]	TGI [µM]
CN1CCc2nc3sc(C(N)=O)c(N)c3c(-c3cccs3)c2C1	3.71	> 100	> 100

tested on: HCC 2998; assay: Growth inhibition of human HCC 2998 cells incubated for 48 hrs by sulforhodamine B assay; format: functional; conditions: not given

SMILES	GI50 [µM]	TGI [µM]
CN1CCc2nc3sc(C(N)=O)c(N)c3c(-c3cccs3)c2C1	3.54	20.9

same assay, conditions: read-out: LC50 (the source's name)

SMILES	CC50 [µM]
CN1CCc2nc3sc(C(N)=O)c(N)c3c(-c3cccs3)c2C1	> 100

tested on: U-251; assay: Growth inhibition of human U-251 cells incubated for 48 hrs by sulforhodamine B assay; format: functional; conditions: not given
Outline: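 NCI DTP 60-line human tumour panel. Dose-response curves were run only for ligands active in the initial 10 µM screen. GI50 (concentration giving 50% of maximal inhibition of proliferation) and TGI (concentration giving total growth inhibition) were derived from these curves.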

SMILES	GI50 [µM]	LC50 (concentration killing 50% of cells) [µM]	TGI [µM]
CN1CCc2nc3sc(C(N)=O)c(N)c3c(-c3cccs3)c2C1	3.18	> 100	> 100

tested on: Malme-3M; assay: Growth inhibition of human Malme-3M cells incubated for 48 hrs by sulforhodamine B assay; format: functional; conditions: not given; outline: as §2

SMILES	GI50 [µM]	LC50 [µM]	TGI [µM]
CN1CCc2nc3sc(C(N)=O)c(N)c3c(-c3cccs3)c2C1	5.06	> 100	38.4

tested on: M14; assay: Growth inhibition of human M14 cells incubated for 48 hrs by sulforhodamine B assay; format: functional; conditions: not given; outline: as §2

SMILES	GI50 [µM]	LC50 (concentration killing 50% of cells) [µM]	TGI [µM]
CN1CCc2nc3sc(C(N)=O)c(N)c3c(-c3cccs3)c2C1	4.19	> 100	19.4
